# Source: PubChem
# Most compounds without a hit are left out; they make up all but 9.3% or so of the library.
# PostGolgi ctrl = growth of the yeast control strain, post-Golgi counter-screen; AID 738; efflux-deficient yeast background strain, growth absorbance A615, 16 h; 98,000 tested, 5% active; inhibition, % at 10 µM
# DAT uptake mod = human DAT dopamine uptake with cocaine, either direction. LLC-PK1 hDAT cells, [14C]-dopamine uptake with cocaine IC80; actives deviate in either direction. B-score at 10 µM. 110,000 tested, 1.3% active. AID 449768;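 active = Z score or B-score, a plate-position-corrected score, falls beyond the plate's 99.7% confidence bounds, in either direction; inactive = both scores lie inside the 99.7% bounds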;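 also: scored against the spread of the other compound wells on the same plate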
# PostGolgi yeast = growth inhibition of a yeast mutant, post-Golgi transport screen. post-Golgi transport phenotypic cell assay. inhibition, % at 10 µM. 98,000 tested, 0.9% active. AID 739;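 also: yeast cells grown in 1536-well plates; yeast grown about 18 h at 30C before absorbance read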
# E coli WT exp = E. coli BW25113 growth inhibition, expanded screen; OD600 absorbance; growth inhibition, % at 100 µM; 98,000 tested, 0.15% active; AID 710;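 active = growth inhibition above about 50% at one test dose, limit read from the data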;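 also: growth measured after 20 h incubation at 37 °C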
# D1 allo mod = allosterically modulates the human D1 dopamine receptor; 58,000 tested, 5.9% active; HEK293 D1, CRE-luciferase, dopamine EC30 potentiation; actives deviate in either direction; B-score at 10 µM; AID 641; P21728;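 active = luminescence count or its row- and column-corrected plate score outside the 99.7% band of the plate's sample wells, on either side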
# Target sequence (P21728 whole entry, looked up): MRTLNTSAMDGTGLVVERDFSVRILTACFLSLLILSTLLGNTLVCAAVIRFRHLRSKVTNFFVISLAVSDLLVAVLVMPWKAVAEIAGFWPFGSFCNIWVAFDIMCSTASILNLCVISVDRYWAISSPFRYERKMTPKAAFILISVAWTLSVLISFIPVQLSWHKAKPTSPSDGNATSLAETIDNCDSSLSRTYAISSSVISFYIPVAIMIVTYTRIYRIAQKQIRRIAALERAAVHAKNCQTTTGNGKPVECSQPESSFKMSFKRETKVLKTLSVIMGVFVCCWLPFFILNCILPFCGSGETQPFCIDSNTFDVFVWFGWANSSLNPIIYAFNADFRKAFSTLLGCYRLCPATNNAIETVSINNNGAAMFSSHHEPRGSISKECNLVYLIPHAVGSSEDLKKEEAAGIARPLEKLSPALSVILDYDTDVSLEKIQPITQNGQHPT
# Ecoli tolC = growth inhibitors of E. coli BW25113 tolC mutant | OD615 | growth inhibition, % at 10 µM (by protocol) | 65,000 tested, 2.2% active;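 active = growth inhibition at or above a cutoff equal to the mean over every tested compound plus 3 SD, cut at about 60% in these data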;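 also: growth measured after 20 h incubation at 37 °C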
#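 System: E. coli ΔtolC::kan strain BW25113; Buffer or medium: LB broth supplemented with 50 µg/mL kanamycin; Compound: 10 µM final, single dose; Incubation: bacterial growth with compound for 20 h at 37 °C; Signal: A615 absorbance measurement; Evaluation: growth inhibition in percent.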
# D1 PAM confirm = D1 receptor (human) allosteric modulation, confirmed; shares compounds with D1 allo mod; HEK293 D1 CRE-luciferase, dopamine EC30 potentiation; stronger effect = higher value; luminescence at 10 µM; 2,200 tested, 88% active;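 active = luminescence in either of two replicates above the same-plate mean plus 3 SD of the low-dose dopamine control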
# D1 ag no DA = activates D1 CRE-luciferase signal without dopamine present | luminescence at 10 µM | shares compounds with D1 allo mod | HEK293 D1 CRE-luciferase, luminescence, no dopamine; stronger effect = higher value | 1,900 tested, 0.8% active; in the data active = luminescence above about 3900
# Isoprot counter = isoproterenol response counter-screen activity for D1 modulators. shares compounds with D1 allo mod. calls only at 10 µM. HEK293 D1 CRE-luciferase, isoproterenol EC30 counter-screen. 2,200 tested, 63% active;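 active = luminescence in either replicate above plate mean of wells with a partly effective reference agonist dose plus 3 SD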;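 also: isoproterenol raises cAMP through native beta-adrenoceptor Gs so signal bypasses D1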
# * = called active by the depositor; i = inactive; . = not tested or not shown; + = active, no number. Rule as the data show it, unless noted: active = inhibition above about 30%; inactive = the rest.
SMILES,PostGolgi ctrl,DAT uptake mod,PostGolgi yeast,E coli WT exp,D1 allo mod,Ecoli tolC,D1 PAM confirm,D1 ag no DA,Isoprot counter
CCC(c1nnnn1Cc1ccc(F)cc1)N(CCCO)Cc1cc2cc3c(cc2[nH]c1=O)OCO3 (stereo not drawn),6.8,0.991,13.1,6.0,5.54*,2.0,4672,1368,i
Cc1cc(C(=O)Nc2ccc(C(=O)O)cc2)c(-c2ccccc2)o1,-8.9,-0.0596,-0.7,-11.0,2.55*,13.6,7724*,1596,+
COc1ccc(NS(=O)(=O)c2cccc3cccnc23)cc1,.,0.162,.,.,2.48,-10.8,.,.,.
COc1cccc(NC(=O)CSc2nc3ccccc3cc2Cc2ccccc2)c1,18.5,0.554,16.5,-26.0,.,.,.,.,.
CCn1c(N2CCN(S(=O)(=O)c3ccccc3C(F)(F)F)CC2)nc2ccccc21,21.5,0.764,15.1,-3.0,-1.2,21.0,.,.,.
N#CC1=C(N)n2c(s/c(=C\c3ccco3)c2=O)=C(C#N)C1c1ccco1 (stereo not drawn),11.3,0.846,18.1,-3.0,11.9*,14.4,14056*,1704,i
COc1ccc(/C=N/n2c(SC)nnc2-c2ccccc2)cc1C,42.9*,2.8,-1.3,-5.0,16.1*,86.9*,23520*,1680,+
CNc1nc(C)c(C(=O)OCC(=O)OC)s1,11.7,-0.43,-6.9,7.0,9.36*,-16.0,13828*,1716,i
COc1ccc(-c2nc(CS(=O)CC(=O)NC3CCCc4ccccc43)c(C)o2)cc1OC (stereo not drawn),1.7,-1.4,4.7,0.0,4.44*,1.2,9276*,.,+
O=S(=O)(NC1CCCCCC1)c1cccc2cccnc12,10.7,-0.419,18.1,11.0,5.54*,-5.7,9760*,1524,+
COc1ccc(Cn2c(CCCO)nc3ccccc32)cc1OC,6.4,-0.199,20.1,0.0,13.8*,4.3,15968*,1476,+
COc1cc(CN(C(=O)c2ccco2)c2ccc(C)cc2)ccc1O,11.9,0.419,-11.6,29.0,9.48*,20.7,13744*,1484,+
C(=N\n1cnnc1)/c1ccc(OCc2ccccc2)cc1,3.6,0.786,0.6,-9.0,-0.422,4.2,.,.,.
Cn1c2c(c3ccccc31)CC/C2=N\O,-4.6,-1.01,-4.1,-8.0,4.71*,12.2,8132*,1360,i
C#CCNC(=O)C1=C[C@H](C(C)(C)C)C[C@H](OCCCCO)O1,.,0.401,.,.,.,.,.,.,.
N#Cc1cnc(Nc2nc3ccccc3o2)nc1-c1ccccc1,6.8,-0.842,-2.7,-14.0,.,35.9,.,.,.
CC12CCC(C(=O)NCc3ccc4c(c3)OCO4)(C(=O)C1=O)C2(C)C (stereo not drawn),5.5,-1.09,2.2,-1.0,.,.,.,.,.
COc1cccc(C2C(C(=O)OCc3ccccc3)=C(C)Nc3ncnn32)c1OC (stereo not drawn),-3.1,-0.0831,2.0,-9.0,0.132,4.1,.,.,.
NC(=O)c1cc(-c2ccccc2)nc(Oc2ccccc2)n1,12.9,1.41,10.9,-2.0,8.86*,8.9,10904*,.,+
O=C(CCCCCn1c(SCc2ccncc2)nc2ccccc2c1=O)NCc1ccco1,21.3,0.521,0.3,-29.0,4.28,31.8,.,.,.
Cc1cc(C(=O)N[C@H](c2ccccc2)[C@@]2(C)C[C@@H]2[C@@H](C)C(=O)Nc2ccc3ccccc3c2)n(C)n1,.,0.00337,.,.,.,.,.,.,.
CCOc1ccccc1NC(=O)c1ccccc1-c1nc(-c2ccccc2OC)no1,23.6,0.327,-11.8,-9.0,-2.45,3.5,.,.,.
O=c1[nH]c2ccsc2c(=O)n1-c1ccc(F)c(Cl)c1,0.0,0.17,14.5,25.0,8.28*,0.5,14224*,1628,+
CCN(c1ccc(NC(=O)COC(=O)CCC(=O)c2ccc(F)cc2)cc1)C(C)C,-4.6,0.177,5.2,6.0,.,.,.,.,.
CCOc1ccc(S(=O)(=O)Nc2cc(OC)ccc2OC)cc1,5.6,-1.94,6.7,-1.0,4.49*,22.6,11952*,1748,+
SMILES,PostGolgi ctrl,DAT uptake mod,PostGolgi yeast,E coli WT exp,D1 allo mod,Ecoli tolC,D1 PAM confirm,D1 ag no DA,Isoprot counter
CCOC(=O)c1cc(-c2ccccc2)sc1N,4.7,0.0728,5.5,-1.0,12.3*,22.1,19816*,1684,+
CNC[C@H](O)c1cccc(O)c1,.,0.0561,.,.,17.4*,5.4,11024*,5672*,+
CCC(CO)Nc1ncnc2c1cnn2-c1ccc(OC)cc1 (stereo not drawn),22.0,-0.775,0.5,-1.0,-2.98,-8.1,.,.,.
COc1ccccc1NC(=O)N(CCN1CCCC1)Cc1cc2cc(C)ccc2[nH]c1=O,.,2.27,.,.,.,.,.,.,.
CC1CCN(Cc2ccc(NC(=O)CC3Oc4ccccc4NC3=O)cc2)CC1 (stereo not drawn),3.3,0.0249,2.0,5.0,2.81*,-10.3,5132,1676,i
COc1ccc(OCc2nnc(SC(C)C(=O)Nc3nccs3)n2-c2ccccc2)cc1 (stereo not drawn),3.8,-0.743,2.1,-1.0,-0.0648,19.8,.,.,.
CC(C)(C)C(=O)c1sc(Nc2ccccc2)nc1N,25.4,1.32*,-7.1,20.0,12.1*,57.7,16628*,1584,+
CCSc1nc2c(c(=O)[nH]c(=O)n2C)n1Cc1ccc(Cl)cc1,22.2,0.0325,8.1,-7.0,5.47*,6.3,15452*,1584,+
c1csc(Cc2nn3c(-c4n[nH]c5c4CCC5)nnc3s2)c1,0.0,0.0532,-2.1,9.0,3.37*,30.2,8576*,1600,+
Nc1nc(Nc2ccc(Cl)cc2Cl)nc(C(F)(F)F)n1,17.1,-0.177,13.4,-3.0,10.9*,15.7,13920*,.,+
Cn1c(=O)[nH]c(=O)c2c1nc(N1CCN(Cc3ccccc3)CC1)n2CCCc1ccccc1,22.8,0.0145,-4.8,-4.0,3.83,1.4,.,.,.
C[C@@H]1CC=C[C@H]2[C@H]1C(=O)N(Cc1ccccc1)[C@H]2c1ccc(/C=C/c2ccccc2)cc1F,.,-1.27,.,.,.,.,.,.,.
O=C(O)CSc1cc(C(F)(F)F)nc(-c2ccccn2)n1,-4.0,0.0217,0.3,-8.0,.,.,.,.,.
CCS(=O)(=O)n1nc(-c2ccccc2)nc1NCc1ccco1,10.6,-0.273,16.9,2.0,9.8*,11.3,9056*,1636,+
Clc1cccc(Cl)c1CSc1cc2c(nn1)-c1ccccc1CC2,4.5,2.18,-2.4,-18.0,.,.,.,.,.
COc1cccc(OC)c1C(=O)Nc1ccc(NC(=O)c2ccco2)cc1,20.2,-0.145,16.1,0.0,-0.255,-12.8,.,.,.
CC(=O)Nc1ccc(S(=O)(=O)NC2(C(F)(F)F)N=C(c3ccccc3)NC2=O)cc1 (stereo not drawn),-5.1,-0.0484,2.2,2.0,.,.,.,.,.
